Test results from ChEMBL document CHEMBL1138987, “Development of cyclic gamma-MSH analogues with selective hMC3R agonist and hMC3R/hMC5R antagonist activities” (J Med Chem, 2006).

How the values were obtained:
Melanocortin receptor 3 [1] = molecular target: T1, Melanocortin receptor 3 (Homo sapiens, UniProt P41968); experiment: Inhibitory activity against hMC3R transfected in HEK293 cells; format: cell-based
Method in brief: (§1)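 Competition binding on whole HEK293 cells stably expressing the human receptor, seeded 48 h prior. Binding buffer was MEM, 25 mM HEPES pH 7.4, 0.2% BSA, 1,10-phenanthroline, leupeptin and bacitracin. Cells washed and lysed, then gamma counted. IC50 from nonlinear least-squares fit; mean of two experiments in triplicate.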

Melanocortin receptor 4 [2] = molecular target: T2, Melanocortin receptor 4 (Homo sapiens, UniProt P32245); experiment: Inhibitory activity against hMC4R transfected in HEK293 cells; format: cell-based; method in brief: as §1
Melanocortin receptor 5 [3] = molecular target: T3, Melanocortin receptor 5 (Homo sapiens, UniProt P33032); experiment: Inhibitory activity against hMC5R transfected in HEK293 cells; format: cell-based; method in brief: as §1
Melanocortin receptor 5 [4] = molecular target: T3, Melanocortin receptor 5; experiment: Activity against hMC5R transfected in HEK293 cells by intracellular cAMP accumulation; format: functional, cell-based
Method in brief: (§2)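 HEK293 cells stably transfected with human receptor, grown to confluence in MEM with 10% FBS, seeded 48 h before assay. Cells preincubated 1 min at 37 °C in EBSS with IBMX (0.5 mM stock). Peptide added (10^-10 to 10^-5 M), 3 min at 37 °C. Stopped with ice-cold Tris/EDTA, boiled, cAMP measured by competitive binding kit. EC50 from nonlinear least-squares fit; mean of two experiments in triplicate.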

[5] = molecular target: T4, Melanocyte-stimulating hormone receptor (Homo sapiens, UniProt Q01726); experiment: Inhibitory activity against hMC1R transfected in HEK293 cells; format: cell-based; method in brief: as §1
Target sequence in this assay (Q01726 whole entry): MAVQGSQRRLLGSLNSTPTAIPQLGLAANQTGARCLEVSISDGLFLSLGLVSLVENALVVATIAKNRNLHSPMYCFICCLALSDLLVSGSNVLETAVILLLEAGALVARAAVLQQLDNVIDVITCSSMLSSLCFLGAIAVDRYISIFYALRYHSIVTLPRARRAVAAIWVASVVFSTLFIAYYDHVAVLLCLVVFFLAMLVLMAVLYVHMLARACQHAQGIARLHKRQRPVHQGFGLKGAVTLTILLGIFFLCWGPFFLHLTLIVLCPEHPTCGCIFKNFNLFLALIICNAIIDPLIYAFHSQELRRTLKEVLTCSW

[6] = molecular target: T4, Melanocyte-stimulating hormone receptor; experiment: Activity against hMC1R transfected in HEK293 cells by intracellular cAMP accumulation; format: functional, cell-based; method in brief: as §2
Melanocortin receptor 4 [7] = molecular target: T2, Melanocortin receptor 4; experiment: Activity against hMC4R transfected in HEK293 cells by intracellular cAMP accumulation; format: functional, cell-based; method in brief: as §2
Melanocortin receptor 3 [8] = molecular target: T1, Melanocortin receptor 3; experiment: Activity against hMC3R transfected in HEK293 cells by intracellular cAMP accumulation; format: functional, cell-based; method in brief: as §2

T3 sequence (P33032 whole entry): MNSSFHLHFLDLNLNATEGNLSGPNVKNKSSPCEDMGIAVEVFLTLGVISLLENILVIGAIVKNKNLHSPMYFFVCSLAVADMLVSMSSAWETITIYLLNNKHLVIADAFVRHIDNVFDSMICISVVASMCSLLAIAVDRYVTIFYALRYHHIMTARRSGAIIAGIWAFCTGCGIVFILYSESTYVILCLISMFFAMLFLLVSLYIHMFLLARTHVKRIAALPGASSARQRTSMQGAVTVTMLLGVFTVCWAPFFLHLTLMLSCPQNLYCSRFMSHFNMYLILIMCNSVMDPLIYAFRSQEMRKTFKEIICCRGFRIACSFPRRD
T2 sequence (P32245 whole entry): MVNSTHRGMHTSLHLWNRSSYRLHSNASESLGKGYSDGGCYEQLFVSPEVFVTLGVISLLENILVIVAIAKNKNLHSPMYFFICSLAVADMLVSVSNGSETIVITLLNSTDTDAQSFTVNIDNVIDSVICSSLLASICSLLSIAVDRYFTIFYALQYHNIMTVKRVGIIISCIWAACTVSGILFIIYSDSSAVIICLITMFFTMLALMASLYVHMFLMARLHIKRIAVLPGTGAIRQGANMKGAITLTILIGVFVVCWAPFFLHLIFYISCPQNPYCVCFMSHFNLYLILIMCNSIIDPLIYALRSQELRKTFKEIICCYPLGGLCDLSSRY
T1 sequence (P41968 whole entry): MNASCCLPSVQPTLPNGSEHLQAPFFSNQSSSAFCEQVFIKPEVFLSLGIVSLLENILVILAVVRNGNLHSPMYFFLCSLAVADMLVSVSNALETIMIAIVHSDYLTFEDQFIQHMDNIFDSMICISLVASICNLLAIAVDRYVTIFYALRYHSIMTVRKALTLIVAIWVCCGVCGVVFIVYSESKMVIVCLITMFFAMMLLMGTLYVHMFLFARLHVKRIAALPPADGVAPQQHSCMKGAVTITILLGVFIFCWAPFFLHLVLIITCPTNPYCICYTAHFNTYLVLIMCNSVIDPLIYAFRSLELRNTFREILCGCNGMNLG

Compound | IC50 (Melanocortin receptor 3 [1]) [nM] | IC50 (Melanocortin receptor 4 [2]) [nM] | IC50 (Melanocortin receptor 5 [3]) [nM] | %max (Melanocortin receptor 5 [4]) [%] | EC50 (Melanocortin receptor 5 [4]) [nM] | IC50 [5] [nM] | %max [6] [%] | EC50 [6] [nM] | %max (Melanocortin receptor 4 [7]) [%] | EC50 (Melanocortin receptor 4 [7]) [nM] | %max (Melanocortin receptor 3 [8]) [%] | EC50 (Melanocortin receptor 3 [8]) [nM]
CCCC[C@@H]1NC(=O)CC[C@@H](C(N)=O)NC(=O)[C@H](Cc2c[nH]c3ccccc23)NC(=O)[C@H](CCCN=C(N)N)NC(=O)[C@@H](Cc2ccccc2)NC(=O)[C@H](CCC(=O)O)NC1=O | 1200 | > 10000 | 3060 | – | > 10000 | > 10000 | – | > 10000 | – | > 10000 | – | 4300
CCCC[C@@H]1NC(=O)CC[C@@H](C(N)=O)NC(=O)[C@H](Cc2c[nH]c3ccccc23)NC(=O)[C@H](CCCN=C(N)N)NC(=O)[C@@H](Cc2ccccc2)NC(=O)[C@H](Cc2c[nH]cn2)NC1=O | 560 | 170 | 100 | 0 | > 10000 | > 10000 | 0 | > 10000 | 48 | 2000 | 147 | 37
CCCC[C@@H]1NC(=O)CC[C@@H](C(N)=O)NC(=O)[C@H](Cc2c[nH]c3ccccc23)NC(=O)[C@H](CCCN=C(N)N)NC(=O)[C@@H](Cc2ccc3ccccc3c2)NC(=O)[C@H](Cc2cnc[nH]2)NC1=O | 12 | 100 | 2.3 | – | > 10000 | > 10000 | – | > 10000 | – | > 10000 | – | > 10000

Results, then the molecule that gave them:

IC50 (Melanocortin receptor 3 [1]) [nM] | IC50 (Melanocortin receptor 4 [2]) [nM] | IC50 (Melanocortin receptor 5 [3]) [nM] | %max (Melanocortin receptor 5 [4]) [%] | EC50 (Melanocortin receptor 5 [4]) [nM] | IC50 [5] [nM] | %max [6] [%] | EC50 [6] [nM] | %max (Melanocortin receptor 4 [7]) [%] | EC50 (Melanocortin receptor 4 [7]) [nM] | %max (Melanocortin receptor 3 [8]) [%] | EC50 (Melanocortin receptor 3 [8]) [nM] | Compound
250 | 600 | 70 | 0 | > 10000 | > 10000 | 0 | > 10000 | 50 | > 1000 | 27 | 300 | CCCC[C@@H]1NC(=O)CC[C@@H](C(N)=O)NC(=O)[C@H](Cc2c[nH]c3ccccc23)NC(=O)[C@H](CCCN=C(N)N)NC(=O)[C@@H](Cc2ccccc2)NC(=O)[C@H](CCCC)NC1=O
6 | 16 | 3.8 | 10 | 200 | 3000 | 0 | > 1000 | 31 | 340 | 0 | > 10000 | CCCC[C@@H]1NC(=O)CC[C@@H](C(N)=O)NC(=O)[C@H](Cc2c[nH]c3ccccc23)NC(=O)[C@H](CCCN=C(N)N)NC(=O)[C@@H](Cc2ccc3ccccc3c2)NC(=O)[C@H](CCCC)NC1=O
